Bioassay records as filed in PubChem.
The list is not random: actives were taken first. Their share in the collection is about 3.8%.
KCNQ1 act: potentiators or activators of KCNQ1 channel, primary screen, cell-based, thallium flux, high-throughput. Potassium voltage-gated channel subfamily KQT member 1 (Homo sapiens), P51787. CHO-K1 KCNQ1, thallium flux FluxOR fluorescence; active compounds read high. B-score at 10 µM. 310,000 tested, 0.35% active. AID 2648, 2010;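 active means fluorescence ratio B-score, a plate-corrected score, at least three library SD, with initial intensity B-score within 5 SD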
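Doses: Single concentration per compound, DMSO matched to controls | Test system: KCNQ1-transfected CHO-K1 cells | Timing: 90 min dye loading and 20 min compound exposure, both at room temperature | Measured by: Kinetic FluxOR thallium fluorescence, 10-s 1-Hz baseline, 110-s post-stimulus read | Medium: Assay buffer with matched DMSO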
Kir21 inh: inhibitors of mouse Kir2.1 inward-rectifier potassium channel | B-score at 10 µM | Inward rectifier potassium channel 2 (Mus musculus), P35561 | 310,000 tested, 0.85% active | HEK293-Kir2.1, FluxOR thallium flux fluorescence; active compounds read low | AID 1672, 2009;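 active means fluorescence ratio B-score at or below minus 3 SD of library scores, with starting-brightness B-score within 2 SD, cut at about -4.2 in these data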;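 further: channel flux triggered by added potassium and thallium sulfate stimulus; B-score of peak minus minimum fluorescence over baseline after thallium stimulus; more negative B-score means stronger Kir2.1 block with less thallium influx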
hERG protect: hERG rescue from dofetilide block, primary screen, cell-based, CHO-hERG, FluxOR thallium flux, dofetilide IC70 | 310,000 tested, 0.51% active | dofetilide IC70 present | Voltage-gated inwardly rectifying potassium channel KCNH2 (Homo sapiens), Q12809 | AID 1511, 2009 | activation (rescue from dofetilide block), less the hit threshold, % at 10 µM;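 active means activation above the mean of controls blocked by dofetilide plus 5 SD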;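 further: thallium influx through hERG after potassium depolarization seen as dye fluorescence rise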
KCNQ1 block: inhibitors of human KCNQ1 channel, primary screen, cell-based, thallium flux, high-throughput | CHO-K1 KCNQ1, FluxOR thallium flux fluorescence; active compounds read high | B-score at 10 µM | 310,000 tested, 1.3% active | AID 2642, 2010;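 active means compounds whose thallium flux B-score, printed positive for inhibition, exceeds three library SD while starting fluorescence stays within three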;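 further: channel opened by potassium depolarization with thallium stimulus after 20 min compound exposure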
KCNK9 inh: KCNK9 potassium channel inhibitors, primary screen, HEK293 cells, thallium flux. Potassium channel subfamily K member 9 (Homo sapiens), Q9NPC2. FluxOR thallium flux fluorescence; active compounds read low. B-score at 10 µM. 310,000 tested, 1.2% active. AID 488922, 2010;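 active means ratio B-score over 3 SD below the library mean, with starting fluorescence within 5 SD of its mean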;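 further: negative B-score means less thallium flux so channel inhibition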
KCNK3 inh: human KCNK3 channel inhibitors, primary screen, CHO cells, FluxOR thallium flux, B-score; B-score at 10 µM; Potassium channel subfamily K member 3 (Homo sapiens), O14649; 340,000 tested, 0.84% active; FluxOR fluorescence; active compounds read low; AID 602410, 2012;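 active means B-score under library mean minus 4 SD, starting fluorescence ratio at most library mean plus 5 SD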;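 further: more negative B-score means stronger inhibition of thallium flux through KCNK3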
Target sequence (O14649 whole entry, looked up): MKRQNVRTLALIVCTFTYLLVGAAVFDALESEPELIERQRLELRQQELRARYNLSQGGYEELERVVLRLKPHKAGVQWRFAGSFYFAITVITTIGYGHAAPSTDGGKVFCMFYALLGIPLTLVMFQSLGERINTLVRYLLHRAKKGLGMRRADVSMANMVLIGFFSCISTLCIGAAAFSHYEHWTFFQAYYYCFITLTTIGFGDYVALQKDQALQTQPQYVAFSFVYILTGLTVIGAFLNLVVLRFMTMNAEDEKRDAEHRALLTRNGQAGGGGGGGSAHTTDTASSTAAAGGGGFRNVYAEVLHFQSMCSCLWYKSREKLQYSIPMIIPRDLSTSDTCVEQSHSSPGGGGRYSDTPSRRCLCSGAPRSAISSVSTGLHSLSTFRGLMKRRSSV
KCNK9 inh conf: KCNK9 potassium channel inhibitors, confirmation, HEK293 cells, thallium flux, duplicate | shares compounds with KCNK9 inh | FluxOR thallium flux fluorescence | inhibition, % at 10 µM | 4,900 tested, 43% active | AID 492992, 2010;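 active means thallium signal inhibited by more than 5 SD of the compound-free buffer control wells, on both duplicate plates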
Kir21 sel: mouse Kir2.1 channel inhibition, confirmation, selectivity assay for KCNK9 modulator project, cell-based, HEK293, thallium flux. shares compounds with KCNK9 inh. Kir2.1 cells, FluxOR thallium flux fluorescence. inhibition, % at 10 µM. 4,900 tested, 4% active;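 active means thallium signal drop more than 5 SD beyond the mean of the no-compound control wells, seen in both duplicate plates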;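 further: signal is fluorescence rise after thallium addition divided by baseline fluorescence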
HEK293 Tl ctr: thallium flux in non-induced HEK293 cells, confirmation, counter-screen for KCNK9 inhibitor project, cell-based, second counter screen, non-induced KCNK9-HEK293. shares compounds with KCNK9 inh. FluxOR thallium flux. inhibition, % at 10 µM. 4,900 tested, 40% active. AID 492997, 2010;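 active means thallium signal drop beyond 5 SD of the untreated control mean, on both duplicate plates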
Large screens that a line does not name were inactive (follow-up assays come after a bar, where shown).

CC(NC(=O)C1CCN(C(=O)c2ccc(F)cc2)CC1)c1ccc(-n2ccnc2)cc1 (stereo not drawn)	none (no result: KCNQ1 act, Kir21 inh, hERG protect, KCNQ1 block, KCNK9 inh)
O=C1CC(C(=O)N2CCc3ccccc32)CN1c1cccc(C(F)(F)F)c1 (stereo not drawn)	none (no result: KCNQ1 act, Kir21 inh, hERG protect, KCNQ1 block, KCNK9 inh)
CC(=O)Nc1ccc(NC(=O)C(C)OC(=O)c2ccc3[nH]c(C)c(C)c3c2)cc1 (stereo not drawn)	none
CCOC(=O)c1c(NC(=O)c2ccco2)sc2c1CCCC2	none
CC(OC(=O)c1ccco1)C(=O)NCc1ccc2c(c1)OCO2 (stereo not drawn)	none
CC1CC(C)CN(C(=O)CN2C(=O)NC(c3ccccc3)(c3ccccc3)C2=O)C1 (stereo not drawn)	none (no result: KCNQ1 act, Kir21 inh, hERG protect, KCNQ1 block, KCNK9 inh)
COc1cccc(-c2nnc(SCC(=O)Nc3ccc4c(c3)OCCO4)n2Cc2ccco2)c1	KCNK9 inh -16 | KCNK9 inh conf 64% | Kir21 sel inactive | HEK293 Tl ctr 37%
Cc1ccc(Oc2ccccc2NC(=O)CSCC(=O)Nc2cc(C)on2)cc1	none
O=C(c1cc(F)ccc1F)C1CCCN(Cc2cccn2-c2ccccn2)C1 (stereo not drawn)	none
CC(=O)Nc1ccc(NC(=O)C(C)OC(=O)C2CCCCC2)cc1 (stereo not drawn)	none (no result: KCNQ1 act, Kir21 inh, hERG protect, KCNQ1 block, KCNK9 inh)
CC1CCN(CC(O)COc2ccc(-c3ccccc3)cc2)CC1 (stereo not drawn)	none
CCOC(=O)N1C2c3ccccc3C(c3ccccc32)N1C(=O)OCC	none (no result: KCNQ1 act, Kir21 inh, hERG protect, KCNQ1 block, KCNK9 inh)
COc1ccccc1N1CCN(Cc2ccc(-c3ccccc3[N+](=O)[O-])o2)CC1	none | KCNK9 inh conf inactive | Kir21 sel inactive | HEK293 Tl ctr inactive
C=C(C)Cn1c(C)cc(C)c(S(=O)(=O)c2cccc(C)c2)c1=O	KCNK9 inh -8.4 | KCNK9 inh conf 54% | Kir21 sel 44% | HEK293 Tl ctr 44%
O=C(NN1CCOCC1)c1cc(S(=O)(=O)Nc2cccc(C(F)(F)F)c2)ccc1Cl	none
CCCCn1nc(C(=O)NC2CCCCCC2)c2ccccc2c1=O	none (no result: KCNQ1 act, Kir21 inh, hERG protect, KCNQ1 block, KCNK9 inh)
CCC(NC(=O)c1cccc(Cn2nc(C)c([N+](=O)[O-])c2C)c1)c1ccc(C(C)C)cc1 (stereo not drawn)	none | KCNK9 inh conf inactive | Kir21 sel inactive | HEK293 Tl ctr inactive
O=C(COC(=O)C1CCC(=O)N1)Nc1ccccc1OC(F)F (stereo not drawn)	none (no result: KCNQ1 act, Kir21 inh, hERG protect, KCNQ1 block, KCNK9 inh)
Cc1ccc(C(c2nnnn2Cc2cccs2)N2CCN(Cc3ccc4c(c3)OCO4)CC2)cc1 (stereo not drawn)	KCNK9 inh -12 | KCNK9 inh conf inactive | Kir21 sel inactive | HEK293 Tl ctr 32%
CCC(=NCCc1c(C)[nH]c2ccccc12)C1=C(O)CC(c2ccccc2)CC1=O (stereo not drawn)	none | KCNK9 inh conf inactive | Kir21 sel inactive | HEK293 Tl ctr inactive
COc1ccc(OC)c(-c2csc(N(Cc3ccco3)C(=O)c3cccs3)n2)c1	KCNQ1 block 7, KCNK9 inh -12.5 | KCNK9 inh conf 49.0% | Kir21 sel inactive | HEK293 Tl ctr 43.0%
COCCSc1nc(N)c2c3c(sc2n1)CN(C)CC3	none
